Assay outcomes as filed in PubChem BioAssay.
mIAP activ – mouse IAP activation; 330,000 tested, 0.24% active; AID 2805; activation factor at 10 µM; muIAP, CDP-Star luminescence, 30 min; active compounds read high; 1 = vehicle-only enzyme signal, 0 = enzyme-free wells;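 active = activation factor of at least 2 at 20 µM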
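System: mouse IAP enzyme. Reagent: CDP-Star chemiluminescent phosphatase substrate. Benchmarks: DMSO wells, no-enzyme wells. Times: 30 min enzyme-substrate-compound incubation at room temperature. Detection: luminescence from enzymatic CDP-Star hydrolysis. Doses: test compounds delivered from DMSO solution.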
bIAP act – increases bovine intestinal alkaline phosphatase activity; purified bovine IAP, CDP-star luminescence, 30 min; active compounds read high; fold of DMSO-control signal, blank-subtracted; activation factor at 20 µM; 200,000 tested, 0.17% active; AID 1016;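 active = activation factor of 2 or more at 20 µM, a signal rise over negative controls twice the positive control's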
mIAP inh – mouse IAP inhibition; purified mouse IAP, CDP-Star luminescence, 30 min; inhibition, % at 10 µM; 330,000 tested, 0.2% active;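 active = inhibition of at least 40% at 10 µM in the primary screen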;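 also: plate controls were DMSO with enzyme for no effect and no enzyme wells for full effect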
hIAP block – human IAP inhibition; P09923; purified IAP, CDP-Star luminescence, 30 min; inhibition, % at 10 µM; AID 2544; 330,000 tested, 0.12% active;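 active = inhibition reaching a set limit with compound at 10 µM in the primary screen, cut at about 35% in these data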;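 also: plate controls were DMSO wells with enzyme for no effect and no-enzyme buffer wells for full effect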
Target sequence (P09923 whole entry, looked up): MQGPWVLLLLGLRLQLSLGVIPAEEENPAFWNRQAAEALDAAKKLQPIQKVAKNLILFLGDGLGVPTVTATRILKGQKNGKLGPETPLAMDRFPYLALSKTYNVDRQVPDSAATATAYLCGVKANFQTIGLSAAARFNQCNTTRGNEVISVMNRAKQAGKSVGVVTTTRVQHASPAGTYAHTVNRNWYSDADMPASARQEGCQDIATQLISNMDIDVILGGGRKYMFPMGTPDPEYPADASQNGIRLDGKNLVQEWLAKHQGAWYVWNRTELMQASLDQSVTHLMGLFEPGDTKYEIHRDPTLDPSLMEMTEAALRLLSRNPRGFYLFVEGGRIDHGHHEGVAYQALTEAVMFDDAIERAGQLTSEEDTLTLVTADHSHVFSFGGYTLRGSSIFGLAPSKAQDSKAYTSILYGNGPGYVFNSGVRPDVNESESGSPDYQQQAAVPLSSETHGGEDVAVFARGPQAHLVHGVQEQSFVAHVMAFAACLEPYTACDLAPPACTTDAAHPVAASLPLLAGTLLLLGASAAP
bIAP inh – blocks bovine intestinal alkaline phosphatase activity. purified bovine IAP, CDP-star luminescence, 30 min. 190,000 tested, under 10 active. inhibition, % at 20 µM;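 active = over 50% inhibition of intestinal alkaline phosphatase at 20 µM in the single-dose screen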
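Assay system: bovine IAP enzyme; medium: DEA buffer 100 mM, pH 9.8, with MgCl2 1.0 mM, ZnCl2 0.02 mM; doses: 20 µM single dose; incubation: enzyme reaction for 30 min at room temperature; detection: CDP-star luminescence signal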
hIAP act – human IAP activation; P09923; purified human IAP, CDP-Star luminescence, 30 min; active compounds read high; 1 = vehicle-only enzyme, 0 = enzyme-free background; activation factor at 10 µM; 330,000 tested, 0.16% active;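 active = activation factor of the enzyme at least 2-fold when tested at 20 µM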
An asterisk follows results filed as active; i = inactive; / = no result given. Sampled rows, rich in hits. Any-hit rate of the full collection: about 0.79%.

SMILES	mIAP activ	bIAP act	mIAP inh	hIAP block	bIAP inh	hIAP act
CC(C)N=c1cc2n(-c3ccc(Cl)cc3)c3ccccc3nc-2cc1Nc1ccc(Cl)cc1	0.65	/	35	39*	/	0.61
CNS(=O)(=O)c1ccc(NC(=O)Nc2cccc(F)c2)cc1	1.7	1	-66	-51	-4	1.5
O=C1C=C(c2ccc(C(=O)O)c(Cl)c2)C[C@@H](c2ccc3c(c2)OCO3)C1	0.85	/	15	-9	/	1.1
CC(C)Cn1c(N)c(C(=O)COC(=O)COc2cccc(C(F)(F)F)c2)c(=O)n(C)c1=O	0.99	/	1	-21	/	1.2
CC1CC(C)CN(c2cc(N(C)CCO)c([N+](=O)[O-])c3nonc23)C1 (stereo unspecified)	0.82	0.7	18	12	32	0.88
Fc1ccccc1N1CC(c2ccccc2)C(c2cccs2)=N1 (stereo unspecified)	2.2*	1.7	-119	-10	-70	1.1
C=CCN=C(NC#N)SCC(=O)NCc1ccccc1	0.96	2.2*	4	-14	-124	1.1
Cc1ccc(Cl)cc1-n1ncc2c(NNC(=O)c3ccco3)ncnc21	0.93	1.4	7	-140	-37	2.4*
COc1ccc(NC(=O)Nc2ccc(Br)c(C)c2)cc1	2.1*	1	-106	-20	0	1.2
CC(N=C1NS(=O)(=O)c2ccccc21)C(=O)OCC(=O)N(C)C1CCS(=O)(=O)C1 (stereo unspecified)	0.94	/	6	4	/	0.96
CC(=O)C(=Nc1ccc(Cl)cc1Cl)NNc1cccc(Cl)c1	0.94	0.7	6	14	32	0.86
O=C(NCc1cccnc1)c1cc2ccccc2oc1=O	1.1	1	-6	0	1	1
COc1cc(/C=N/n2c(-c3n[nH]c4c3CCC4)n[nH]c2=S)cc(OC)c1O	0.85	/	15	-66	/	1.7
O=C1CC(c2ccccc2)Oc2cc(O)cc(O)c21 (stereo unspecified)	0.98	/	2	-3	/	1
O=C(COC(=O)C1CCN(S(=O)(=O)c2ccc3c(c2)OCCO3)CC1)Nc1ccc(C(F)(F)F)cc1	1.1	0.9	-11	-23	14	1.2
O=C(Nc1n[nH]c(C2CCCCC2)n1)C1CCCCC1	2.3*	8.1*	-133	9	i	0.91
C#CCOCCOCCOCCNc1nc(N2CCN(C(=O)C(Cc3cc4ccccc4[nH]3)n3cc(C(N)C(C)CC)nn3)CC2)nc(N2CCN(C(=O)C(Cc3cc4ccccc4[nH]3)n3cc(C(N)C(C)CC)nn3)CC2)n1 (stereo unspecified)	1.8	3.9*	-78	9	-292	0.91
COc1ccc2[nH]c3c(NCCC4=CCCCC4)ncnc3c2c1	/	2.1*	/	/	-113	/
Cc1ccc(NC(=S)NC(NC(=O)c2ccccc2)C(Cl)(Cl)Cl)c(C)c1 (stereo unspecified)	1.8	1.2	-84	-6	-18	1.1
CCc1ccccc1NC(=O)NC1CC2CCC(C1)N2Cc1cccs1 (stereo unspecified)	1.2	1.2	-22	-4	-17	1
CC(C)n1c(-c2ccc(N(C)C)cc2)nc2ccccc21	0.93	3.4*	8	-65	-242	1.6
COC(=O)Cn1c(C(O)c2ccccc2)nc2ccccc21 (stereo unspecified)	0.96	/	4	10	/	0.9
CC1CC(C)(C)NCCNC(C)CC(C)(C)NCCN1 (stereo unspecified)	1.2	2.8*	-18	-4	-177	1
COc1ccccc1/C=C/C=N/n1c(-c2ccccn2)n[nH]c1=S	0.96	/	4	4	/	0.95
O=C(CCCc1ccccc1)Nc1ccnn1C1CCN(Cc2ccccc2F)CC1	1.4	/	-39	-89	/	1.9
SMILES	mIAP activ	bIAP act	mIAP inh	hIAP block	bIAP inh	hIAP act
Clc1ccc(/C=N/Nc2ncnc3nc[nH]c23)cc1	1	/	-1	-123	/	2.2*
CCC(C)(C)NC(=O)C(c1cccs1)N(C(=O)c1ccn[nH]1)c1ccccc1 (stereo unspecified)	1	2.3*	-1	5	-133	0.95
Cc1ccc(NC(=O)NC2CCCc3ccccc32)cc1 (stereo unspecified)	1.5	/	-55	4	/	0.96
Fc1ccc(CNC(=S)NCc2ccc(F)cc2)cc1	1.5	/	-48	-3	/	1
COCCCn1c(=O)c2sccc2n2c(CCCC(=O)N(C)Cc3ccco3)nnc12	1	/	-5	-2	/	1
S=C(NCCNCc1ccccc1)NC1CCCCC1	2.1*	0.9	-109	-10	5	1.1
COc1cccc(C(O)c2nc3ccccc3n2C(C)C)c1OC (stereo unspecified)	1	/	-4	-25	/	1.2
S=C(Nc1ccc(Br)cc1)NC1CCCCC1	2.5*	1.1	-150	1	-11	0.99
CC(C)(C)n1nnnc1CN1C2CCC1CC(NC(=O)Nc1ccccc1)C2 (stereo unspecified)	1	2.2*	-2	-8	-121	1.1
Cc1nn(C)cc1/C=N\NC(=O)c1ccc2c(c1)c(C)c(C)n2Cc1ccccc1	2.3*	8.3*	-130	-20	i	1.2
C[n+]1ccn(CC(=O)c2ccc(Br)cc2)c1	0.94	1	6	-2	-4	1
COC(=O)C(C(=O)OC)c1ncc(C(F)(F)F)cc1Cl	1	2.2*	-4	8	-124	0.92
CC(NC(=O)CN(C)Cc1nc2ccccc2c(=O)[nH]1)c1ccccc1 (stereo unspecified)	1	2.1*	-1	-92	-115	1.9
O=C(c1cccc(S(=O)(=O)N2CCc3ccccc32)c1)N1CCN(c2ccccn2)CC1	0.98	0.9	2	-3	11	1
O=C(Nc1cccc(C(=O)O)c1)/C(=C\c1ccccc1)NC(=O)c1ccccc1	0.99	1	1	-4	4	1
COc1ccc(NC(=O)Nc2ccc3c(c2)C(=O)N([C@H](C)CO)C[C@H](C)[C@@H](CN(C)C(=O)Nc2ccccc2)O3)cc1	2.9*	/	-185	-4	/	1
CCN(CC)CCn1c(NCc2nc3ccccc3n2Cc2ccccc2)nc2ccccc21	1.4	2*	-45	4	-101	0.96
CC1CCCN(C(=O)C2(NC(=O)Nc3cccc(F)c3)CCCCC2)C1 (stereo unspecified)	3.1*	1.6	-213	-62	-61	1.6
CC(C)(C)OC(=O)NCCCCCc1cn([C@@H](CO)C(=O)NCCCCCCCCCCC(=O)N2CCN(C(=O)OC(C)(C)C)CC2)nn1	1.1	/	-7	9	/	0.91
O=C(NCC(c1ccco1)N1CCN(c2ccccc2F)CC1)c1ccco1 (stereo unspecified)	0.95	/	5	-15	/	1.1
CC1Cc2ccccc2N1C(=O)CSc1nnc(Cc2ccccc2)n1CCc1ccccc1 (stereo unspecified)	/	5.4*	/	/	-442	/
CC(N=Cc1cc([N+](=O)[O-])ccc1O)c1ccccc1 (stereo unspecified)	1	0.9	-2	-10	8	1.1
